Screening data: PubChem, The Scripps Research Institute Molecular Screening Center
A selection: hits, their analogues and other compounds. The true share with any hit is near 4.6%.
OX1R antag-1 – blocks the human orexin 1 receptor; O43613; OX1R-expressing cells, FRET antagonist read-out; inhibition, % at 6.6 µM; 330,000 compounds, 1.8% hits; AID 485270; in the data active = inhibition mostly above about 38%, no sharp cut-off; inactive = mostly below about 40%;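 note: 0% = agonist challenge alone and 100% = reference antagonist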
Target sequence (O43613 whole entry, looked up): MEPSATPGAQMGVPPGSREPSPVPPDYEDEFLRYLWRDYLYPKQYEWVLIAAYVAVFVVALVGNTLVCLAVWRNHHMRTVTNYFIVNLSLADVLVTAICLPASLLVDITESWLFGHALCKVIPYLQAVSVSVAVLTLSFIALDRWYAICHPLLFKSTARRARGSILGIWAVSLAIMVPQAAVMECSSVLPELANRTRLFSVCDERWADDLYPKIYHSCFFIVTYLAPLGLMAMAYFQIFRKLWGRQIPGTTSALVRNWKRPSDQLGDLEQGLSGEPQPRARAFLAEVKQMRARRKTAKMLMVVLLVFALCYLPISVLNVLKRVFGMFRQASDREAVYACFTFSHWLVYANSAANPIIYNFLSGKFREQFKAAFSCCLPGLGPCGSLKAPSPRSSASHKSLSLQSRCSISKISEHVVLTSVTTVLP
TAAR1 antagonist – antagonists of human TAAR1. CHO RD-HGA16 TAAR1, Fluo-8 calcium fluorescence, antagonist. inhibition, % at 3 µM. 360,000 compounds, 1.5% hits;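 active = inhibition above a per-plate cutoff, the mean inhibition of test compounds on that plate plus 3 SD, cut at about 49% in these data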;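 note: 0% = DMSO plus EC80 beta-PEA response and 100% = DMSO alone without agonist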
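Test system – hTAAR1-expressing CHO RD-HGA16 cells, Gα16-coupled · Also added – β-PEA at EC80 concentration, post-compound challenge · Compound – 3 µM, single point · Incubation – dye loading 75 min at 37 °C, then 30 min room temperature · Measured by – Fluo-8 intracellular calcium dye fluorescence, real-time kinetic reads · Benchmarks – vehicle and agonist controls · Replicates – singlicate, one well per test compound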
TAAR1 agonist – agonists of human TAAR1 | activation, % at 3 µM | CHO RD-HGA16 TAAR1, Fluo-8 calcium fluorescence; vehicle wells 0%, saturating PEA agonist 100% | 360,000 compounds, 0.99% hits | Q96RJ0 | AID 624467;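 active = activation above the mean activation of all test compounds in the run plus 3 SD, cut at about 38% in these data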
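System: CHO-derived RD-HGA16 cells with stable Gα16 and human TAAR1 / Times: 17-24 h plating, Fluo-8 75 min 37 °C, 30 min RT / Technique: calcium-sensitive Fluo-8 signal, excitation 470-495, emission 515-575 nm / Measure: % activation relative to PEA EC100 response / Benchmarks: DMSO and PEA EC100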
CHO parental Ca – signal in parental CHO cells, OX1R antagonist counter-screen. parental CHO-K1, ATP-induced calcium, Fluo-8 fluorescence. inhibition, % at 5.6 µM. 330,000 compounds, 0.63% hits;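 active = inhibition above that plate's mean sample inhibition plus 3 SD, cut at about 26% in these data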;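 note: 0% = ATP-challenged DMSO wells and 100% = DMSO wells without ATP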
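Material – parental CHO cells · Reagent – ATP stimulus · Compound – single nominal dose of 5.6 µM per compound · Detection – Fluo-8 fluorescence · Read-out basis – percent inhibition of calcium signal · Controls – ATP-challenged DMSO wells low, unchallenged DMSO wells high · Repeats – no replicates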
OX1R antag-2 – antagonists of human orexin 1 receptor; O43613; CHO/OX1R cells, Fluo-8 calcium fluorescence, orexin A; inhibition, % at 5 µM; 330,000 compounds, 0.43% hits;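 active = inhibition above its plate's threshold, mean inhibition of all tested compounds on the plate plus 3 SD, cut at about 37% in these data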;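 note: 0% = orexin A challenge wells and 100% = SB-334867-A antagonist wells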
GPR7 antag – antagonists of human GPR7 (neuropeptides B/W receptor 1); P48145; GPR7-expressing cells, fluorescence antagonist assay; inhibition, % at 4.4 µM; 290,000 compounds, 1.1% hits; in the data active = inhibition above about 16%, passing the limit was not always enough;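 note: cells stimulated with the agonist NPW; 0% = agonist with vehicle and 100% = vehicle without agonist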
Target sequence (P48145 whole entry, looked up): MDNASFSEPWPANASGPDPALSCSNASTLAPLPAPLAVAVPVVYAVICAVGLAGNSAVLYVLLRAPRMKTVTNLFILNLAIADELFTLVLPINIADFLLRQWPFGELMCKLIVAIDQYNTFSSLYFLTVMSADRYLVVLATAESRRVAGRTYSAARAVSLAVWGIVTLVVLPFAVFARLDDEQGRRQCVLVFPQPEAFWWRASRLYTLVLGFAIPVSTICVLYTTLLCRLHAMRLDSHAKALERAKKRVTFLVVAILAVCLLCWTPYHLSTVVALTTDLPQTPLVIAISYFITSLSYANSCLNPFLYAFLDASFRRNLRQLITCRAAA
TAAR1 ag confirm – confirmation of human TAAR1 agonists; shares compounds with TAAR1 agonist; 2,400 compounds, 82% hits; CHO RD-HGA16 TAAR1, Fluo-8 calcium fluorescence; scaled: DMSO 0%, maximal phenethylamine 100%; activation, % at 3 µM;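 active = activation above a cutoff set at the run's mean compound activation plus 3 SD, cut at about 39% in these data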
Ga16 nonsel ag – counter-screen for TAAR1 agonists: nonselective agonists in parental cells; 2,400 compounds, 50% hits; shares compounds with TAAR1 agonist; CHO-Ga16 parental, Fluo-8 calcium fluorescence; normalized to maximal ATP response, DMSO zero; activation, % at 3 µM;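 active = activation above the run cutoff, the mean activation over all tested wells plus 3 SD, cut at about 12% in these data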;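 note: 0% = DMSO wells and 100% = maximal ATP response on the peak over basal ratio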
TAAR1 desensitize – TAAR1 response desensitization, agonist counter-screen; CHO RD-HGA16 hTAAR1, Fluo-8 calcium, beta-PEA response inhibition; 2,400 compounds, 46% hits; inhibition, % at 3 µM; shares compounds with TAAR1 agonist;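 active = inhibition above the run cutoff, the mean inhibition of all test compounds plus 3 SD, cut at about 49% in these data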;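 note: beta-PEA stimulus applied at its EC80; loss of beta-PEA calcium signal after compound pretreatment read as receptor desensitization; 0% = DMSO with beta-PEA at EC80 and 100% = DMSO alone without agonist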
Ga16 antag count – nonselective Ga16 antagonist in TAAR1 agonist counter-screen. shares compounds with TAAR1 agonist. CHO-Ga16 ATP-induced calcium, Fluo-8 fluorescence. inhibition, % at 3 µM. 2,400 compounds, 39% hits. AID 651952;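 active = inhibition above the plate's mean compound inhibition plus 3 SD, computed per plate, cut at about 22% in these data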;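 note: 0% = EC80 ATP with DMSO and 100% = DMSO wells without ATP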
* hit, by the source's call; / = no result given.

SMILES | OX1R antag-1 | TAAR1 antagonist | TAAR1 agonist | CHO parental Ca | OX1R antag-2 | GPR7 antag | TAAR1 ag confirm | Ga16 nonsel ag | TAAR1 desensitize | Ga16 antag count
Cc1c(C(=O)NCc2ccco2)sc2nc(-c3ccccc3)cn12 | 23.4 | 13.7 | 8.1 | -10.3 | -12.3 | 0.6 | / | / | / | /
COc1ccc(/C=C2\SC(N)=NC2=O)cc1 | / | 6.0 | -0.7 | / | / | -18.5 | / | / | / | /
c1ccc(CCNC2=NCCS2)cc1 | 10.3 | 3.0 | 49.5* | -3.2 | -17.2 | -4.8 | 74.8* | 0.9 | 27.6 | 8.4
COc1ccccc1OCc1ccc(C(=O)Nc2ccccc2)cc1 | 7.5 | 57.0* | 63.0* | -3.8 | -12.1 | / | 46.2* | 27.4* | 60.3* | 37.3*
CCCn1c(NC(=O)C2COc3ccccc3O2)nc2ccccc21 (centres undefined) | 21.3 | 48.7* | 50.9* | -16.3 | -17.9 | 0.6 | 6.8 | 2.4 | 8.1 | 17.6
Cc1ccccc1C(=O)NCCn1cc(SCC(=O)NCC2CCCO2)c2ccccc21 (centres undefined) | 10.5 | 5.4 | 3.6 | -24.5 | -26.7 | -1.1 | / | / | / | /
N/C(=N\OC(=O)c1cccs1)c1cccc(Br)c1 | 6.1 | 2.8 | -2.4 | 3.7 | -34.5 | -4.3 | / | / | / | /
CCOCCCn1c(=S)[nH]c2cc(C(=O)NCCc3ccccc3)ccc2c1=O | 16.9 | -9.2 | 43.8* | -10.0 | -24.1 | -13.1 | 50.5* | 7.4 | 20.6 | 10.4
Cc1cc(C)n(-c2cc(N3CCN(C(=O)c4cccc(F)c4)CC3)ccc2[N+](=O)[O-])n1 | 22.0 | -11.9 | 6.2 | -0.2 | -35.8 | -12.0 | / | / | / | /
Cc1ccccc1Cn1nnc(C(=O)Nc2cccc(C)c2C)c1N | 5.7 | 10.5 | 65.9* | -1.0 | -11.1 | 10.7 | 79.0* | 31.0* | 41.5 | 15.0
COc1ccc(C2(C)NC(=O)N(CC(=O)c3cc(C)n(C4CC4)c3C)C2=O)cc1 (centres undefined) | 3.6 | 82.8* | 136.9* | 26.1 | 52.3* | / | 104.3* | 50.0* | 47.5 | 26.2*
Cc1cc(/C=C2\SC(=O)NC2=O)c(C)n1-c1ccc(N2CCOCC2)cc1 | 16.1 | 22.1 | 59.5* | -13.1 | -26.8 | -3.5 | 70.2* | 33.9* | 31.4 | 24.4*
C[C@@H]1CN([C@@H](C)CO)C(=O)CCCn2cc(nn2)CO[C@H]1CN(C)C(=O)OCc1ccccc1 | / | 1.4 | 1.0 | / | / | / | / | / | / | /
O=C(Nc1ccc(Cl)c(C(F)(F)F)c1)NC1CC2CCCC(C1)N2C1CC1 (centres undefined) | 9.8 | 24.9 | 68.4* | -2.6 | -12.1 | -0.6 | 70.5* | 24.8* | 41.5 | 25.4*
O=C(Nc1ccccc1)c1ccc(CN2CCc3ccccc3C2)cc1 | 18.3 | 15.9 | 0.5 | -1.3 | -16.9 | -0.3 | / | / | / | /
COc1ccc(Cl)cc1N(CC(=O)N1CCN(Cc2ccccc2)CC1)S(C)(=O)=O | 16.1 | 10.6 | 1.8 | -22.5 | -16.9 | -1.4 | / | / | / | /
Cc1nn(Cc2ccc(F)cc2)c(C)c1NC(=O)c1cnn2c1NC(c1cccs1)CC2C(F)(F)F (centres undefined) | 13.2 | 21.0 | 11.1 | -1.1 | -12.2 | 7.9 | / | / | / | /
O=C(NC(=S)NNC(=O)[C@H]1C[C@@H]1c1ccccc1)c1cccc(F)c1 | 12.0 | -5.0 | 77.1* | -20.7 | -7.0 | -14.7 | 74.3* | 83.0* | 33.5 | 29.8*
CC(=O)c1ccc(N2CCN(C(=O)c3ccc(Cn4c(=S)[nH]c5ccc(N6CCOCC6)cc5c4=O)cc3)CC2)cc1 | 12.8 | -10.2 | 52.9* | 0.8 | -15.8 | 0.2 | -0.1 | 5.8 | 1.8 | 10.1
CC(=O)Nc1ccc(NC(=O)c2nc(S(=O)(=O)Cc3ccccc3)ncc2Cl)cc1 | 23.1 | 4.4 | 1.2 | 13.8 | 15.0 | 2.9 | / | / | / | /
COc1ccc(NC(=O)N2CCc3ccccc3C2)c(OC)c1 | 12.5 | 19.5 | 44.0* | 0.6 | -14.1 | -1.6 | 47.7* | -0.3 | -10.1 | -4.0
CCCCOc1ccc(C(=O)Nc2ccc(N3CCN(C)CC3)cc2)cc1 | 23.1 | 23.4 | 47.9* | -11.0 | -5.2 | -4.4 | 68.0* | 2.8 | 68.2* | 17.8
O=C(CC1C(=O)NCCN1CC1CCCCC1)NCCc1ccc(F)cc1 (centres undefined) | 10.4 | -17.2 | 45.5* | -18.3 | -27.4 | 13.5 | 49.5* | 0.5 | 5.4 | 2.3
Cc1cc(C)n(-c2nnc(NC34CC5CC(CC(C5)C3)C4)nn2)n1 | 11.8 | 24.2 | 14.1 | -13.0 | 1.6 | -6.1 | / | / | / | /
Cc1cc([N+](=O)[O-])ccc1NC(=O)Nc1ccccc1F | 5.3 | 13.0 | 6.7 | -5.4 | -8.4 | -10.9 | / | / | / | /
SMILES | OX1R antag-1 | TAAR1 antagonist | TAAR1 agonist | CHO parental Ca | OX1R antag-2 | GPR7 antag | TAAR1 ag confirm | Ga16 nonsel ag | TAAR1 desensitize | Ga16 antag count
CC(C#N)Sc1nnc(-c2ccccc2F)n1C1CC1 (centres undefined) | 6.1 | -15.1 | -0.1 | 5.0 | -8.3 | -10.5 | / | / | / | /
Cc1cc(C)c(C)c(S(=O)(=O)N2CCCN(C)CC2)c1C | 8.7 | -9.7 | 2.5 | -2.6 | -11.2 | -9.1 | / | / | / | /
Cc1cccc(C(=O)NC(=S)NNC(=O)COc2ccc(Cl)cc2)c1 | / | 53.1* | 99.5* | / | / | 0.9 | 103.7* | 83.8* | 75.8* | 53.0*
O=c1[nH]ncc(N/N=C/c2ccccc2)c1Cl | 12.8 | 78.2* | 64.0* | -3.1 | -10.3 | -4.5 | 91.9* | 2.4 | 92.8* | -3.0
COc1ccc(OC)c(NC(=O)N2CCc3ccccc3C2)c1 | 10.4 | -13.1 | 43.5* | -17.4 | -27.4 | -7.8 | 56.6* | 1.2 | 8.8 | 11.2
CCCN1CCN(c2ccc(S(N)(=O)=O)cc2[N+](=O)[O-])CC1 | 32.1 | -24.7 | 1.6 | -6.1 | -0.6 | -6.5 | / | / | / | /
